# TRPC4 act = TRPC4 (mouse) channel activation; Q9QUQ5; B-score at 10 µM; HEK293 TRPC4beta/mu-opioid, Fluo4 calcium fluorescence; hits give high values; 310,000 tested, 0.49% active;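 active means B-score above 5 SD of library B-scores, and initial fluorescence ratio not above library mean plus 5 SD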;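 further: positive B-score marks a calcium rise read as TRPC4 activation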
#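 Assay system: HEK293 stable line with TRPC4beta plus mu-opioid receptor. Times: dye 45 min RT, read 110 s. Measured by: kinetic Fluo4 calcium fluorescence. Measure: B score of integrated ratio. Controls: assay buffer as low control, maximal DAMGO as high control.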
# TRPC6 activator = mouse TRPC6 channel activation | HEK293-TRPC6 membrane potential dye fluorescence; hits give high values | B-score at 10 µM | 310,000 tested, 0.13% active | AID 2550;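 active means B-score of the integrated fluorescence ratio above library mean plus 3 SD, and starting fluorescence ratio within library mean plus 5 SD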;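 further: higher score means more depolarization so channel activation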
# Target sequence (Q61143 whole entry, looked up): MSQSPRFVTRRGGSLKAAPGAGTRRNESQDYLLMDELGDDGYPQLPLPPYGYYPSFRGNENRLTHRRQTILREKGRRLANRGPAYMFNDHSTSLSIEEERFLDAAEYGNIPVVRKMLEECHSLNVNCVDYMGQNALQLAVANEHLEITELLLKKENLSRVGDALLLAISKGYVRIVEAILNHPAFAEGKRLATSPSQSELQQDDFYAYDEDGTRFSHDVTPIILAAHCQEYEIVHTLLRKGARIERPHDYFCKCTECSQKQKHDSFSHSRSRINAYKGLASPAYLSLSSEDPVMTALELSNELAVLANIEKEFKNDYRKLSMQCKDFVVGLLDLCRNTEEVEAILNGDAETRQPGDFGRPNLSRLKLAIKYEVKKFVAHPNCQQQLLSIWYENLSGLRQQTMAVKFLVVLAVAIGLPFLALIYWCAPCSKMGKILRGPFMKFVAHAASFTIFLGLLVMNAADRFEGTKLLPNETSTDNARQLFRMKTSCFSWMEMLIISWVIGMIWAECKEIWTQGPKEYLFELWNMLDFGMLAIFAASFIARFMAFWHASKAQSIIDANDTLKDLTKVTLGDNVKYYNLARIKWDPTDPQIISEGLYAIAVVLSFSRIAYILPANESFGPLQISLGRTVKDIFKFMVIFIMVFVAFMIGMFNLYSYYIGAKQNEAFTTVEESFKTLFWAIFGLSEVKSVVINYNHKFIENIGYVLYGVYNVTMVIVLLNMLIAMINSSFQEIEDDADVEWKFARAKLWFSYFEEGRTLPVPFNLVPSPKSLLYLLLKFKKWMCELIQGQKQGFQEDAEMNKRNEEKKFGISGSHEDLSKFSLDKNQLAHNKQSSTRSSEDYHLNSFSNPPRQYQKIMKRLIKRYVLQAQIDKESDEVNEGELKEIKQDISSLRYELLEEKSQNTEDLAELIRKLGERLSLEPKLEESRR
# TRPC4 block = inhibitors of mouse TRPC4 channel; Q9QUQ5; HEK293 TRPC4beta/mu-opioid, DAMGO-evoked Fluo4 calcium flux; hits give low values; B-score at 10 µM; 300,000 tested, 0.39% active;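 active means B-score over 3 SD under the library average, no early fluorescence shift, positive overall ratio signal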
#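 Assay system: Stable TRPC4beta/mu-opioid receptor HEK293 cells | Reagent: DAMGO in two steps, submaximal then maximal | Compound dosing: Single concentration per test compound | Signal: Fluo4 Ca2+ flux fluorescence | Evaluation: Per-well B score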
# TRPC4 potent = allosterically enhances the mouse TRPC4 cation channel; 310,000 tested, 0.42% active; HEK293 TRPC4beta/mu-opioid, DAMGO EC20, Fluo-4 Ca2+ flux; hits give high values; B-score at 10 µM;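 active means B-score of calcium response area above 5 SD of library B-scores, with initial fluorescence ratio within 5 SD of library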;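 further: B-score of integrated fluorescence ratio over time as area under calcium response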
# TRPC6 inhibitor = inhibitors of mouse TRPC6 channel; Q61143; HEK293-TRPC6, membrane potential dye, ACh-evoked depolarization; hits give low values; B-score at 10 µM; 310,000 tested, 1.1% active; AID 2553;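 active means B-score under library mean minus 3 SD, initial fluorescence not abnormally high, positive integrated signal ratio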;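 further: B-score derived from integrated fluorescence ratio over the kinetic read; more negative B-score means stronger inhibition of depolarization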
# * marks the source's active call; other numbers are inactive results; i = inactive. An excerpt weighted towards active compounds, which were near 2.3% of everything screened.
SMILES,TRPC4 act,TRPC6 activator,TRPC4 block,TRPC4 potent,TRPC6 inhibitor
CCOC(=O)C1(Cc2cccc(F)c2)CCN(Cc2ccon2)CC1,i,i,i,i,i
N#C/C(=C\c1ccc(O)cc1)c1nc2ccccc2o1,i,i,i,i,i
O=C1CC(N2CCN(c3nc4ccccc4s3)CC2)C(=O)N1c1ccc(F)cc1 (stereo not drawn),i,i,i,14*,i
COc1ccc(-c2cc(C(=O)NCC(c3ccccc3)N(C)C)c3ccccc3n2)cc1OC (stereo not drawn),90*,i,i,i,i
CC(C)(C)NC(=O)CN(CC1CCCO1)C(=O)CNS(=O)(=O)c1ccc(F)cc1 (stereo not drawn),i,i,i,i,i
CCOc1cc(CNC2CCCC2)cc(Cl)c1OCc1ccccc1,i,i,-6*,i,i
CCCCCCCc1c(O)nc(SCC(=O)O)[nH]c1=O,i,i,i,i,i
Cc1ccc(Cn2c(CN(C)Cc3ccccc3)nc3c2c(=O)n(C)c(=O)n3C)cc1,i,i,i,10*,i
O=C(O)C1C2C=CC(C2)C1C(=O)N1CCN(C/C=C/c2ccccc2)CC1 (stereo not drawn),84*,i,i,i,i
CN(C)CCN1C(=O)C2C(C(=O)Nc3cc(Cl)cc(Cl)c3)C3C=CC2(O3)C1C(=O)NC1CCCCC1 (stereo not drawn),i,i,-7*,i,i
CC(C)c1c(O)nc(SCCN2CCOCC2)[nH]c1=O,i,i,i,i,i
CCCC(c1nnnn1CC1CCCO1)N1CCN(c2nc3ccccc3s2)CC1 (stereo not drawn),i,i,i,i,i
CCCCN(C(=O)c1cccc2c(=O)c(C)c(-c3ccccc3)oc12)c1ccccc1,i,i,i,32*,i
COc1ccc(S(=O)(=O)N2CCOCC2)cc1Br,i,i,i,i,i
c1ccc(-c2cn(-c3ccccc3)c3ncnc(N4CCCCC4)c23)cc1,i,i,i,i,i
CCOC(=O)C1(Cc2cccc(OC)c2)CCN(Cc2cccc(O)c2)CC1,i,i,-8*,i,i
O=C(NCc1ccco1)c1sc(=S)n2c1[nH]c(=O)c1ccccc12,114*,i,i,i,i
OCC1(Cc2ccc(F)cc2)CCCN(CCCC(F)(F)F)C1 (stereo not drawn),i,i,i,i,i
Cc1onc(-c2ccccc2)c1C(=O)NNC(=S)NC(=O)/C=C/c1cccs1,52*,i,i,i,i
CC(=O)N1N=C(c2c(-c3ccccc3)c3cc(C)ccc3[nH]c2=O)CC1c1ccco1 (stereo not drawn),i,i,i,24*,i
O=C(NC(=S)NCCCN1CCOCC1)c1cccc2ccccc12,i,i,i,i,i
CCc1ccc(NC(=S)N(CCCN2CCN(C)CC2)Cc2cccs2)cc1,i,i,i,10*,i
Cc1ccc(-c2nn(-c3cccc(F)c3)cc2CN2CCN(c3ccccn3)CC2)o1,i,i,i,i,i
CCCCN(CC)CCCNC(=O)Cn1nc(Cc2cccnc2)c2ccccc2c1=O,134*,i,i,i,i
COC(=O)c1ccc(N2CCN(C)CC2)c(NC(=O)COc2cccc(C)c2)c1,63*,i,i,i,i
SMILES,TRPC4 act,TRPC6 activator,TRPC4 block,TRPC4 potent,TRPC6 inhibitor
CCN(CC)CC(=O)Nc1cccc2c1C(=O)c1ccccc1C2=O,i,i,i,i,i
CCN(CC)CCCNC(=O)c1ccc2c(Cl)c3c(nc2c1)CCCC3,i,i,i,i,i
CCOC(=O)CSc1nc(=O)n2ccc(C)cc2n1,i,i,i,i,i
COc1ccc(CNCCC(c2ccccc2)C2CCOC(C)(C)C2)cc1 (stereo not drawn),60*,i,i,i,i
Cc1[nH]c(=O)[nH]c(=O)c1S(=O)(=O)N1CCCC(C(=O)NCCC2=CCCCC2)C1 (stereo not drawn),i,i,i,i,i
Cn1c(N2CCCCC2)nc2c1c(=O)n(Cc1cccc(Br)c1)c(=O)n2C,i,i,i,i,i
CN(C)C(CNC(=O)c1ccc2ccccc2c1)c1ccco1 (stereo not drawn),68*,i,i,i,i
O=C1OCCN/C1=C\C(=O)c1ccc(Cl)cc1,i,i,i,i,i
CCOC(=O)c1ccc(NC(=O)CN2C(=O)CN(C(C)=O)C2=S)cc1,i,i,i,i,i
COC(=O)CSc1nn(-c2ccc(F)cc2)c(=S)s1,i,i,-5*,i,i
c1ccc(CN2CCN(c3nc4ccccc4s3)CC2)cc1,i,i,i,17*,i
COCCSc1ccccc1C(=O)N1CCN(c2ccccc2)CC1,i,i,i,i,i
CCN1C(=O)CSC1=Nc1ccc(Cl)c(Cl)c1,i,i,-6*,i,i
NS(=O)(=O)c1cnccc1Nc1cccc(F)c1,i,i,i,i,i
CCOc1ccccc1C(=O)N(CN1CCCC1=O)c1cccc(Cl)c1,46*,i,i,i,i
CN(C)CCCN(C(=O)c1ccc(S(=O)(=O)N2CCCC2)cc1)c1nc2c(F)cc(F)cc2s1,i,i,-9*,i,i
OCC1(Cc2ccccc2)CCCN(Cc2cnn(-c3ccccc3)c2)C1 (stereo not drawn),i,i,-7*,i,i
CCn1c(=N)n(CC(=O)c2ccc(Br)s2)c2ccccc21,i,i,-6*,i,i
Cc1cccc(NC(=O)C(=O)NCC2CCCO2)c1 (stereo not drawn),i,i,i,i,i
CCOc1ccccc1Nc1nnc(SCc2nnc(-c3cc(OC)c(OC)c(OC)c3)o2)s1,i,i,i,21*,i
CNC(=O)COc1ccc2oc3c(c2c1)CCCC3,i,i,-6*,i,i
CCOc1ccc(NC(=O)CCN2CCN(S(=O)(=O)c3ccc(Cl)cc3)CC2)cc1,i,i,i,i,i
COc1ccccc1CNC(=O)C1CCC(CNc2c(N3CCC(C)CC3)c(=O)c2=O)CC1 (stereo not drawn),i,i,i,i,i
O=C(CSc1nc2c(sc3ccccc32)c(=O)n1CCCN1CCCC1)NCc1ccccc1,i,i,i,i,i
N[C@@H](Cc1ccccc1)C(=O)N1CCC(C(=O)N[C@@H](Cc2c[nH]c3ccccc23)C(=O)O)CC1,i,i,-6*,i,i
CCOc1ccc(C(C(=O)NCC2CCCO2)N(Cc2cccnc2)C(=O)c2snc(C(N)=O)c2N)cc1 (stereo not drawn),i,i,-6*,i,i
COc1ccc(NS(=O)(=O)c2cc3c4c(c2)CCN4C(=O)CC3)cc1OC,i,i,i,i,i
